# Assay outcomes: PubChem, several laboratories
# Rce1 inh – blocks yeast Ras-converting enzyme; calls only; yeast membranes, quenched prenylated peptide cleavage fluorescence; Q03530; 290,000 tested, 0.27% active;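 active = fall in fluorescence gain of 50% or more versus controls, with final raw signal at or below 3038400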
# Target sequence (Q03530 whole entry, looked up): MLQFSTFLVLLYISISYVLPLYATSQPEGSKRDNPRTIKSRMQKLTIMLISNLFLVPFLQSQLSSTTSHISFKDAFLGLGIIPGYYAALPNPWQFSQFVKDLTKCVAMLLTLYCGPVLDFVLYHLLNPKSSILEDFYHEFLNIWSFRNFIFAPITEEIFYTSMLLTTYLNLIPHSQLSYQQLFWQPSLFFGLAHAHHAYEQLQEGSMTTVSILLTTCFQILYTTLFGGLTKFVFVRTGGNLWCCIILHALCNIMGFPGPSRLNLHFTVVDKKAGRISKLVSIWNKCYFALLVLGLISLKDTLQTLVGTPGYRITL
# NadD inh – inhibitors of Staphylococcus aureus NadD. purified NadD enzyme, colorimetric absorbance read-out. inhibition, % at 20 µM. 360,000 tested, 0.78% active; in the data active = inhibition above about 26%
# TbMetRS inhib – blocks T. brucei methionyl-tRNA synthetase activity. purified T. brucei MetRS, ATP depletion, Kinase-Glo luminescence. 360,000 tested, 0.4% active. inhibition, % at 11.9 µM;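 active = inhibition above a per-plate cutoff of the control wells' mean inhibition plus 3 SD, cut at about 5.5% in these data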
#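 Material: T. brucei methionyl-tRNA synthetase, purified; reagent: substrates ATP, L-methionine and bulk Escherichia coli tRNA; dosing: 11.9 µM single point; timing: 15 min plus 2 h at 25 °C; detection: luminescence of leftover ATP; evaluation: % inhibition; control set: DMSO-only wells as low control; replicates: singlicate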
# DSG3 Ab inh – human desmoglein-3 autoantibody binding inhibition | DSG3-coupled beads, scFv-anti-DSG3-GFP binding, flow cytometry; hits give low values | binding (percent of control), % at 10 µM | 310,000 tested, 0.48% active | AID 588358;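 active = binding more than 3 SD below its plate's average and above zero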;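 also: hits lower antibody fragment binding to DSG3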
# HCV core dimer – HCV core protein dimerization inhibition. 300,000 tested, 0.33% active. AID 1899. inhibition, % at 5 µM. TR-FRET GST/Flag-core106 dimerization, 1536-well;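 active = inhibition above the mean of all tested compounds plus 3 SD, set per screening campaign, cut at about 45% in these data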
#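 assay system = GST-tagged and Flag-tagged HCV core protein residues 1-106 | controls = unlabelled core106 and no-GST-core106 wells | incubation = compound-protein-antibody incubation 4 h at 22.5 °C | probe or stimulus = Eu donor and XL665 acceptor anti-tag antibodies | read-out = % inhibition based on acceptor/donor emission ratio | signal = TR-FRET 671 and 617 nm emission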
# NadD inh conf – NadD (S. aureus) inhibition, single concentration confirmation. inhibition, % at 20 µM. 2,000 tested, 13% active. shares compounds with NadD inh. purified S. aureus NadD, colorimetric enzyme assay; in the data active = inhibition mostly above about 42%, no sharp cut-off; inactive = mostly below about 42%
# Numbers stand for hits; – = inactive; · = not tested or not shown. In the library only some 1.9% were active in any assay of this set; here they are far more common.
SMILES,Rce1 inh,NadD inh,TbMetRS inhib,DSG3 Ab inh,HCV core dimer,NadD inh conf
O=C(N/C(=C/c1ccccc1)C(=O)N1CCCCC1)c1ccco1,–,–,–,·,–,·
COc1ccc(/C=C(\C#N)c2nc3ccc(C)cc3[nH]2)cc1Oc1ccc(C(F)(F)F)cc1[N+](=O)[O-],–,31.7,–,–,–,–
CCCOc1cccc(-c2nn(-c3ccccc3)cc2/C=C(\C#N)C(=O)NCCCn2ccnc2)c1,–,–,–,–,–,·
COC(=O)NC1(C(=O)O)CCCC1,–,–,–,–,–,·
Cc1ccc(C)c(N2N=C(C(=O)OCc3nnc(-c4cccs4)o3)CCC2=O)c1,·,–,–,–,·,·
C/C(=N/OC(=O)c1ccc(C)cc1)C(=O)c1ccc(Br)cc1,–,–,–,–,–,·
O=C(N/N=C/c1ccc(-c2ccccc2[N+](=O)[O-])o1)c1cncc(Br)c1,–,–,–,–,–,·
CCc1cc2c(=O)c(-c3cnn(-c4ccccc4)c3)c(C)oc2cc1OCC(=O)Nc1ccc(F)c(F)c1,–,32.5,–,–,–,–
CCC(=O)NCCn1c(C)cc2ccccc21,–,–,–,–,–,·
Nc1cc(N)cc(Cc2ccccc2)c1,·,32.8,–,·,·,–
C#CCOCCOCCOCCNc1nc(N2CCN(C(=O)CCCCCCCCCCNC(=O)[C@H](CCCCN)n3cc(C)nn3)CC2)nc(N2CCN(C(=O)CCCCCCCCCCNC(=O)[C@@H]([C@H](C)O)n3cc(C)nn3)CC2)n1,·,–,–,–,–,·
COc1cccc(NC(=O)C(Sc2nnc(Nc3ccccc3C)s2)c2ccccc2)c1 (configuration not stated),–,–,–,–,–,·
COc1cccc2c1CCC1=CC(=O)CCC12C (configuration not stated),·,–,–,–,·,·
O=C(N=c1ccn(-c2nc3ccccc3nc2NS(=O)(=O)c2ccc(Cl)cc2)cc1)c1cccs1,–,28.9,–,–,–,–
Cn1cc(C(=O)c2ccc(Cl)cc2Cl)cc1C(=O)N/N=C(\N)COc1ccc(Cl)cc1,–,32,–,–,–,–
COc1ccc(-c2cc(N3C(=O)Nc4ccccc4N3O)n[nH]2)c(OC)c1,–,–,–,–,–,·
Cc1cccc(-n2nc(C(=O)Nc3ccccc3)n3c(=O)cc(-c4ccccc4)nc23)c1,–,30.1,–,–,–,–
Cc1ccc(NC(=O)CC(=O)c2ccc([N+](=O)[O-])cc2)cc1S(=O)(=O)Nc1cccc(Cl)c1,–,37.0,–,–,–,–
CCc1ccc2nc(NC(=O)C3CCN(c4ncnc5sc(C)c(C)c45)CC3)sc2c1,·,33.4,–,–,·,–
Cc1ccccc1CN1C(=O)C(C)Sc2ccc(-c3ccco3)cc21 (configuration not stated),·,43.2,–,·,·,49.9
CC1CCc2c(sc(Nc3nc4c(F)cccc4s3)c2C(N)=O)C1 (configuration not stated),–,36.2,–,·,–,–
CCCCn1c(N)c(N(CC(C)C)C(=O)c2ccncc2)c(=O)[nH]c1=O,–,–,–,–,–,·
COc1ccc(-c2[nH]n(-c3ccc([N+](=O)[O-])cc3)c(=O)c2C=NCc2ccncc2)cc1,–,29,–,–,–,–
O=C(COc1ncnc2cc([N+](=O)[O-])ccc12)NCCc1ccc(Cl)cc1,–,–,–,–,–,·
O=C(Nc1ccc(F)cc1)Nc1nnc(COc2ccccc2F)s1,–,–,–,–,–,·
COc1ccc(C(=O)CSc2cc(C)nc(SCC(=O)c3ccc(C)cc3)n2)cc1,–,–,–,–,–,·
CCOC(=O)C1=C(CSc2nc(-c3ccccc3)ccc2C#N)OC(N)=C(C#N)C1c1cccnc1 (configuration not stated),–,40,–,–,–,–
Nc1cc(=O)n(Cc2ccccc2)c(=O)n1-c1ccc(Cl)cc1,–,–,–,–,–,·
COc1ccc(/C=N/NC(=O)Cn2nc([N+](=O)[O-])cc2C)c(OC)c1OC,–,–,–,·,–,·
Cc1noc(C)c1NC(=O)N(C)C[C@@H]1Oc2c(NC(=O)c3ccncc3)cccc2C(=O)N([C@H](C)CO)C[C@@H]1C,·,36.5,–,–,·,57.4
